ChEMBL document CHEMBL1132587, “Synthesis and serotonergic activity of 3-[2-(pyrrolidin-1-yl)ethyl]indoles: potent agonists for the h5-HT1D receptor with high selectivity over the h5-HT1B receptor” (J Med Chem, 1999)
“And” between values parts separate entries of the source, which are not always exact repeats. Equal entries are not always repeated.

How the values were obtained:
[1] = target: T1, 5-hydroxytryptamine receptor 1B (Homo sapiens, UniProt P28222); experiment: Displacement of [3H]5-HT binding from the cloned human 5-hydroxytryptamine 1B receptor stably expressed in CHO cells; type: cell-based
[2] = target: T2, 5-hydroxytryptamine receptor 1D (Homo sapiens, UniProt P28221); experiment: Stimulation of [35S]GTP-gamma-S, binding in CHO cells expressing the 5-hydroxytryptamine 1D receptor; type: functional, cell-based
[3] = target: T2, 5-hydroxytryptamine receptor 1D; experiment: Displacement of [3H]5-HT binding from the cloned human 5-hydroxytryptamine 1D receptor stably expressed in CHO cells; type: cell-based
Rattus norvegicus [4] = experiment: Hepatic portal vein plasma concentration after oral administration; type: functional, organism-based
Outline: (§1)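 Fasted (≥12 h) rats, ~300 g, given 3 mg/kg orally in aqueous formulation (5 mL/kg); four rats per time point, isoflurane anaesthesia, hepatic portal vein blood at 0.5 or 2 h; plasma extracted (liquid-liquid or solid-phase) and analysed by reversed-phase HPLC with UV or fluorescence detection.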

[5] = target: T3, 5-hydroxytryptamine receptor 1A (Homo sapiens, UniProt P08908); experiment: Affinity of compound towards 5-hydroxytryptamine 1A receptor was evaluated using radioligand binding technique
T3 sequence (P08908 whole entry): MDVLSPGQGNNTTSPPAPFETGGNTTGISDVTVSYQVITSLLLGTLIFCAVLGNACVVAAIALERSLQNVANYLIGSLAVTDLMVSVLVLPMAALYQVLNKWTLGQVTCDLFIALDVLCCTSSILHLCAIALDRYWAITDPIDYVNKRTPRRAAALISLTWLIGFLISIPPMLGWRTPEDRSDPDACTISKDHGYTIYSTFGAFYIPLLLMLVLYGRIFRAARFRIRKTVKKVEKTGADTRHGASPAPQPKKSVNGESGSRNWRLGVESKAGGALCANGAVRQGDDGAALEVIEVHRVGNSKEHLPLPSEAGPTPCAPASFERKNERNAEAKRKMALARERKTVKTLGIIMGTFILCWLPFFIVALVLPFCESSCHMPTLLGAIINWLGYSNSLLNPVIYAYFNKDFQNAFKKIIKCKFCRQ

[6] = target: T1, 5-hydroxytryptamine receptor 1B; experiment: Affinity of compound towards 5-hydroxytryptamine 1B receptor was evaluated using radioligand binding technique
[7] = target: T2, 5-hydroxytryptamine receptor 1D; experiment: Affinity of compound towards 5-hydroxytryptamine 1D receptor was evaluated using radioligand binding technique
Rattus norvegicus [8] = experiment: Hepatic portal vein plasma concentration after administration; type: functional, organism-based; outline: as §1
[9] = target: 5-hydroxytryptamine receptor 2A (Rattus norvegicus) (UniProt P14842); experiment: Affinity of compound towards rat 5-hydroxytryptamine 2A receptor was evaluated using radioligand binding technique
Chain of 5-hydroxytryptamine receptor 2A (Rattus norvegicus) (P14842 whole entry, looked up): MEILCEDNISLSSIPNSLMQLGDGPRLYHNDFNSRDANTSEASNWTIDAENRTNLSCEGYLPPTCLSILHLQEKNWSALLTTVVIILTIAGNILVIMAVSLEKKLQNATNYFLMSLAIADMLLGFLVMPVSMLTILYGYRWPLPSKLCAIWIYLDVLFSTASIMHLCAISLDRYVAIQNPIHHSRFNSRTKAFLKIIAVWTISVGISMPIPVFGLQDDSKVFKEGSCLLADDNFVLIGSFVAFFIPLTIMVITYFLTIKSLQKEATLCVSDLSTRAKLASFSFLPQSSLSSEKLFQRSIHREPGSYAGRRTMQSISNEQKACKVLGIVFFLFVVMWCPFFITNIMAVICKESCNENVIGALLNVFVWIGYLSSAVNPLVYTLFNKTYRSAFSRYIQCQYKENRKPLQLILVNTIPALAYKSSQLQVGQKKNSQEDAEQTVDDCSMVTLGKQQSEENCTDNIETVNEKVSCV

T2 sequence (P28221 whole entry): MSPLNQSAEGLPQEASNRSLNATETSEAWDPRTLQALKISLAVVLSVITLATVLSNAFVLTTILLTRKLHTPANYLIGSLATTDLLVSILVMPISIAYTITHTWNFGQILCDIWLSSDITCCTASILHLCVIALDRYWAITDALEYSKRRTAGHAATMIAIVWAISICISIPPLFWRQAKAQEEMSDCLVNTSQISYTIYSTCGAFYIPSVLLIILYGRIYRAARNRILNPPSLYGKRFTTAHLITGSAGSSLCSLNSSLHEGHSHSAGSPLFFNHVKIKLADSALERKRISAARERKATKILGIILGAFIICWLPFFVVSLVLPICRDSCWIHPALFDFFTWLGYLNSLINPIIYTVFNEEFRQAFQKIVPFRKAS
T1 sequence (P28222 whole entry): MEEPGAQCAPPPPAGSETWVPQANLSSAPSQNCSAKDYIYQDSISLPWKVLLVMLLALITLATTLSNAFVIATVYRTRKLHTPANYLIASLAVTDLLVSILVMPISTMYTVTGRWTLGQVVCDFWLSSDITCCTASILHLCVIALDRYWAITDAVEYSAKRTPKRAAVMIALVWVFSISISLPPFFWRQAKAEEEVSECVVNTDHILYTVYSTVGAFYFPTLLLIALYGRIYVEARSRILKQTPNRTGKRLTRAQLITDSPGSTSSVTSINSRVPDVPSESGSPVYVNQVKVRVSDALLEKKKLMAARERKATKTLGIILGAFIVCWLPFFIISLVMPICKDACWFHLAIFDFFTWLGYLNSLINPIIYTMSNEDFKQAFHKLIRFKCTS

`CN(Cc1ccccc1)C[C@@H]1CCN(CCc2c[nH]c3ccc(Cn4cncn4)cc23)C1` gave an IC50 [1] of 575 nM, an EC50 [2] of 11 nM and an IC50 [3] of 7.7 nM. For the same molecule, the Plasma concentration (Rattus norvegicus [4]) was 39 ng/mL and 114 ng/mL.
For `O[C@@H]1CCN(CCc2c[nH]c3ccc(-n4cnnc4)cc23)C1`, the IC50 [1] was 93 nM, the EC50 [2] was 7.8 nM and the IC50 [3] was 9 nM.
`c1ccc(NC[C@@H]2CCN(CCc3c[nH]c4ccc(-n5cnnc5)cc34)C2)cc1` was tested, and the IC50 [1] was 87 nM and the IC50 [3] was 9.1 nM.
`c1ccc(CNC[C@@H]2CCN(CCc3c[nH]c4ccc(-n5cnnc5)cc34)C2)cc1` was tested, and the IC50 [5] was 5.4 nM, the EC50 [2] was 0.8 nM and the Plasma concentration (Rattus norvegicus [4]) was < 5 ng/mL.
With `c1ccc(COC[C@@H]2CCN(CCCc3c[nH]c4ccc(-n5cnnc5)cc34)C2)cc1` the IC50 [1] was 33 nM and the IC50 [3] was 2.1 nM.
`CN(Cc1ccccc1)[C@@H]1CCN(CCc2c[nH]c3ccc(-n4cnnc4)cc23)C1` was tested, and the IC50 [3] was 37 nM.
With `CC(C)(NC[C@@H]1CCN(CCc2c[nH]c3ccc(-n4cnnc4)cc23)C1)c1ccccc1` the IC50 [1] was 39 nM, the EC50 [2] was 0.3 nM and the IC50 [3] was 1 nM.
`O=C1N[C@@H](Cc2ccc3[nH]cc(CCN4CC[C@@H](CNCc5ccccc5)C4)c3c2)CO1` was tested, and the IC50 [5] was 17 nM, the IC50 [6] was 49 nM and the IC50 [1] was 49 nM. For the same molecule, the EC50 [2] was 1.7 nM, the IC50 [7] was 0.35 nM and the IC50 [3] was 0.35 nM. The Plasma concentration (Rattus norvegicus [8]) was < 2 ng/mL and 4 ng/mL and the IC50 [9] was 3000 nM.
`OC[C@@H]1CCN(CCc2c[nH]c3ccc(-n4cnnc4)cc23)C1` gave an IC50 [1] of 93 nM and an IC50 [3] of 26 nM.
In the case of `C[C@H](NC[C@@H]1CCN(CCc2c[nH]c3ccc(Cn4cncn4)cc23)C1)c1ccccc1`, the IC50 [1] is reported as 305 nM, the EC50 [2] is reported as 3 nM and the IC50 [3] is reported as 2.5 nM.
For `c1ccc(COC[C@@H]2CCCN2CCc2c[nH]c3ccc(-n4cnnc4)cc23)cc1`, the IC50 [1] was 2.7 nM and the IC50 [3] was 0.81 nM.
`CN(Cc1ccccc1)C[C@@H]1CCN(CCCc2c[nH]c3ccc(-n4cnnc4)cc23)C1` showed an IC50 [1] of 59 nM and an IC50 [3] of 4.2 nM.
Molecule `c1cc2[nH]cc(CCN3CCC3)c2cc1-n1cnnc1` has an IC50 [1] of 4.4 nM and an IC50 [3] of 1.1 nM.
`CNS(=O)(=O)Cc1ccc2[nH]cc(CCN3CC[C@@H](CNCc4ccccc4)C3)c2c1` gave an IC50 [5] of 41 nM, an IC50 [6] of 62 nM and an IC50 [1] of 62 nM. The EC50 [2] was 3.5 nM, the IC50 [7] was 1.1 nM and the IC50 [3] was 1.1 nM. It also gave an IC50 [9] of 5800 nM.
Molecule `c1cc(CNC[C@@H]2CCN(CCc3c[nH]c4ccc(-n5cnnc5)cc34)C2)co1` has an IC50 [1] of 12 nM, an EC50 [2] of 1.3 nM and an IC50 [3] of 0.45 nM.
With `c1ccc(CNC[C@@H]2CCN(CCc3c[nH]c4ccc(-n5cnnc5)cc34)C2)nc1` the IC50 [1] was 48 nM and the IC50 [3] was 3.6 nM.
For `c1cc(CNC[C@@H]2CCN(CCc3c[nH]c4ccc(-n5cnnc5)cc34)C2)ccn1`, the IC50 [1] was 110 nM, the EC50 [2] was 9.5 nM and the IC50 [3] was 8.5 nM.
`C=CCNC[C@@H]1CCN(CCc2c[nH]c3ccc(-n4cnnc4)cc23)C1` showed an IC50 [1] of 325 nM and an IC50 [3] of 17 nM.
Work on `C[C@H](NC[C@@H]1CCN(CCc2c[nH]c3ccc(-n4cnnc4)cc23)C1)c1ccccc1` yielded an IC50 [1] of 41 nM, an EC50 [2] of 0.63 nM and an IC50 [3] of 0.45 nM.
`C[C@H](NC[C@@H]1CCN(CCc2c[nH]c3ccc(C[C@H]4COC(=O)N4)cc23)C1)c1ccccc1` was tested, and the IC50 [5] was 8.7 nM, the IC50 [6] was 50 nM and the IC50 [1] was 49 nM. The EC50 [2] was 0.5 nM, the IC50 [7] was 0.3 nM and the IC50 [3] was 0.3 nM. For the same molecule, the IC50 [9] was 2200 nM.
With `c1ccc(COC[C@H]2CCCN2CCc2c[nH]c3ccc(-n4cnnc4)cc23)cc1` the IC50 [1] was 575 nM and the IC50 [3] was 95 nM.
`c1ccc(CNC[C@@H]2CCN(CCc3c[nH]c4ccc(Cn5cncn5)cc34)C2)cc1` gave an IC50 [1] of 260 nM, an EC50 [2] of 4.9 nM and an IC50 [3] of 3.2 nM. For the same molecule, the Plasma concentration (Rattus norvegicus [4]) was < 25 ng/mL and 55 ng/mL.
Molecule `C[C@@H](NC[C@@H]1CCN(CCc2c[nH]c3ccc(-n4cnnc4)cc23)C1)c1ccccc1` has an IC50 [1] of 74 nM, an EC50 [2] of 2.1 nM and an IC50 [3] of 0.72 nM.
With `CN(Cc1ccccc1)C[C@@H]1CCN(CCc2c[nH]c3ccc(-n4cnnc4)cc23)C1` the IC50 [1] was 32 nM and the EC50 [2] was 1.5 nM.
In the case of `c1ccc(CCNC[C@@H]2CCN(CCc3c[nH]c4ccc(-n5cnnc5)cc34)C2)cc1`, the IC50 [1] is reported as 125 nM, the EC50 [2] is reported as 6.2 nM and the IC50 [3] is reported as 2.6 nM.
In the case of `CC(=O)N(Cc1ccccc1)C[C@@H]1CCN(CCc2c[nH]c3ccc(-n4cnnc4)cc23)C1`, the IC50 [1] is reported as 11 nM and the IC50 [3] is reported as 1.1 nM.
Molecule `c1cc2[nH]cc(CCN3CCCC3)c2cc1-n1cnnc1` has an IC50 [1] of 28 nM, an EC50 [2] of 2.3 nM and an IC50 [3] of 3.1 nM.
In the case of `CN(Cc1ccccc1)C[C@@H]1CCN(CCc2c[nH]c3ccc(C[C@H]4COC(=O)N4C)cc23)C1`, the IC50 [1] is reported as 69 nM, the EC50 [2] is reported as 3.2 nM and the IC50 [3] is reported as 1.7 nM.
`CC(=O)Nc1ccc(CNC[C@@H]2CCN(CCc3c[nH]c4ccc(-n5cnnc5)cc34)C2)cc1` was tested, and the IC50 [1] was 165 nM, the EC50 [2] was 10 nM and the IC50 [3] was 12 nM.
Work on `CN(Cc1ccccc1)C[C@@H]1CCCN1CCc1c[nH]c2ccc(-n3cnnc3)cc12` yielded an IC50 [1] of 15 nM, an EC50 [2] of 3 nM and an IC50 [3] of 0.8 nM.
`c1ccc(CO[C@H]2CCN(CCc3c[nH]c4ccc(-n5cnnc5)cc34)C2)cc1` was tested, and the IC50 [1] was 275 nM, the EC50 [2] was 31 nM and the IC50 [3] was 20 nM.
Molecule `c1coc(CNC[C@@H]2CCN(CCc3c[nH]c4ccc(-n5cnnc5)cc34)C2)c1` has an IC50 [1] of 20 nM, an EC50 [2] of 2.8 nM and an IC50 [3] of 1.5 nM.
With `c1ccc(COC[C@@H]2CCN(CCc3c[nH]c4ccc(-n5cnnc5)cc34)C2)cc1` the IC50 [1] was 85 nM.
Molecule `c1ccc(CNC[C@H]2CCN(CCc3c[nH]c4ccc(-n5cnnc5)cc34)C2)cc1` has an IC50 [1] of 47 nM.
Work on `c1cncc(CNC[C@@H]2CCN(CCc3c[nH]c4ccc(-n5cnnc5)cc34)C2)c1` yielded an IC50 [1] of 62 nM and an IC50 [3] of 3.8 nM.
`CN(C)CCc1c[nH]c2ccc(-n3cnnc3)cc12` was tested, and the IC50 [1] was 1.3 nM and the EC50 [2] was 0.4 nM.
For `C[C@@H](c1ccccc1)N(C)C[C@@H]1CCN(CCc2c[nH]c3ccc(Cn4cncn4)cc23)C1`, the IC50 [1] was 87 nM, the EC50 [2] was 4.5 nM and the IC50 [3] was 0.7 nM.
